Measurements: ChEMBL document CHEMBL4011629, “New Disubstituted Quindoline Derivatives Inhibiting Burkitt's Lymphoma Cell Proliferation by Impeding c-MYC Transcription” (J Med Chem, 2017)
Active and inactive are the calls of the source. The rule behind the calls is not given here.

How the values were obtained:
Mus musculus [1] = test: Toxicity in NOD/SCID nude mouse xenografted with human Raji cells assessed as reduction in viscera weight at 1 mg/kg, ip administered once in 2 days for 2 weeks measured every day during compound dosing; type: organism-based; details: in vivo
How it was run: (§1)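 NOD/SCID mice implanted subcutaneously in the underarm with 5 × 10^6 RAJI cells in 100 μL RPMI 1640 with 10% serum; tumours grown about 1 week, then mice randomized. Body weight recorded daily; organ weights taken at end.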

Mus musculus [2] = test: Toxicity in NOD/SCID nude mouse xenografted with human Raji cells assessed as reduction in body weight at 1 mg/kg, ip administered once in 2 days for 2 weeks measured every day during compound dosing; type: organism-based; details: in vivo; how it was run: as §1
Raji = test: Antitumor activity against human Raji cells xenografted in NOD/SCID nude mouse assessed as reduction in tumor weight at 1 mg/kg, ip administered once in 2 days for 2 weeks relative to control; type: functional, organism-based
How it was run: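 NOD/SCID mice were implanted subcutaneously in the underarm with RAJI cells (5 × 10^6 per 100 μL of RPMI 1640 with 10% serum). Tumours reached […] after 1 week, and mice were then randomised. […] Tumour volume was recorded daily and tumour weight at the end.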

COc1cccc2c1C(=O)c1c(O)c3c(c(O)c1C2=O)C[C@@](O)(C(=O)CO)C[C@@H]3O[C@H]1C[C@H](N)[C@H](O)[C@H](C)O1 [DOXORUBICIN]
Activity (Mus musculus [1]): Toxic | Activity (Mus musculus [2]): Toxic | Activity (Raji): Active
